# KCNQ1 block – blocks the human KCNQ1 potassium channel. P51787. CHO-K1 KCNQ1, FluxOR thallium flux fluorescence; active compounds read high. B-score at 10 µM. hit rate 1.3% among 310,000. AID 2642;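 active = compounds whose thallium flux B-score, printed positive for inhibition, exceeds three library SD while starting fluorescence stays within three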;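 note: channel opened by potassium depolarization with thallium stimulus after 20 min compound exposure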
# KCNK3 inh – human KCNK3 channel inhibition, primary screen; O14649; CHO-KCNK3 thallium flux, FluxOR fluorescence; active compounds read low; B-score at 10 µM; hit rate 0.84% among 340,000; AID 602410;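 active = B-score under library mean minus 4 SD, starting fluorescence ratio at most library mean plus 5 SD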;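 note: more negative B-score means stronger inhibition of thallium flux through KCNK3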
# Target sequence (O14649 whole entry, looked up): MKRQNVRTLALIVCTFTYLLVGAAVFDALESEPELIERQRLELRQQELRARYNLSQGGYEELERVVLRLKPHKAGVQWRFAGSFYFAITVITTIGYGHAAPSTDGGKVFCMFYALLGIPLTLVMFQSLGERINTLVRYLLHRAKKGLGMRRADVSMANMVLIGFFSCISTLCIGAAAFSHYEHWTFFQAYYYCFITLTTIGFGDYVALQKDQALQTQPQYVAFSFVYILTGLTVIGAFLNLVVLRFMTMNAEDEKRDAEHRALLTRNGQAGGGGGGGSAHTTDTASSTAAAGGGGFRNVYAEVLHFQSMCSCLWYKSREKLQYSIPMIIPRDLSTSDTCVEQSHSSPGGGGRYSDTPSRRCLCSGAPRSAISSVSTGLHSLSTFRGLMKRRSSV
# hERG rescue – compounds protecting human hERG from proarrhythmic drug block | Q12809 | CHO-hERG, FluxOR thallium flux, dofetilide IC70 present | activation (rescue from dofetilide block), less the hit threshold, % at 10 µM | hit rate 0.51% among 310,000;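 active = activation above the mean of controls blocked by dofetilide plus 5 SD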;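 note: thallium influx through hERG after potassium depolarization seen as dye fluorescence rise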
# KCNQ1 pot – potentiators or activators of human KCNQ1 potassium channel | P51787 | B-score at 10 µM | CHO-K1 KCNQ1, thallium flux FluxOR fluorescence; active compounds read high | AID 2648 | hit rate 0.35% among 310,000;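 active = fluorescence ratio B-score, a plate-corrected score, at least three library SD, with initial intensity B-score within 5 SD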
#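 Doses: Single concentration per compound, DMSO matched to controls | Test system: KCNQ1-transfected CHO-K1 cells | Timing: 90 min dye loading and 20 min compound exposure, both at room temperature | Measured by: Kinetic FluxOR thallium fluorescence, 10-s 1-Hz baseline, 110-s post-stimulus read | Medium: Assay buffer with matched DMSO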
# Kir21 inh – inhibitors of mouse Kir2.1 inward-rectifier potassium channel. P35561. hit rate 0.85% among 310,000. HEK293-Kir2.1, FluxOR thallium flux fluorescence; active compounds read low. B-score at 10 µM;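 active = fluorescence ratio B-score at or below minus 3 SD of library scores, with starting-brightness B-score within 2 SD, cut at about -4.2 in these data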;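 note: channel flux triggered by added potassium and thallium sulfate stimulus; B-score of peak minus minimum fluorescence over baseline after thallium stimulus; more negative B-score means stronger Kir2.1 block with less thallium influx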
# KCNK9 block – inhibitors of human KCNK9 two-pore domain potassium channel; B-score at 10 µM; hit rate 1.2% among 310,000; Q9NPC2; HEK293 KCNK9, FluxOR thallium flux fluorescence; active compounds read low;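 active = ratio B-score over 3 SD below the library mean, with starting fluorescence within 5 SD of its mean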;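 note: negative B-score means less thallium flux so channel inhibition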
# KCNK9 block conf – human KCNK9 inhibitor confirmation. shares compounds with KCNK9 block. HEK293 KCNK9 cells, FluxOR thallium flux fluorescence. inhibition, % at 10 µM. hit rate 43% among 4,900. AID 492992;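 active = thallium signal inhibited by more than 5 SD of the compound-free buffer control wells, on both duplicate plates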
# Kir2-1 spec – mouse Kir2.1 off-target activity of KCNK9 modulators | shares compounds with KCNK9 block | Kir2.1 cells, FluxOR thallium flux fluorescence | inhibition, % at 10 µM | hit rate 4% among 4,900;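 active = thallium signal drop more than 5 SD beyond the mean of the no-compound control wells, seen in both duplicate plates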;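 note: signal is fluorescence rise after thallium addition divided by baseline fluorescence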
# KCNK9 uninduced – second check of KCNK9 modulator effects in non-induced HEK293 cells; inhibition, % at 10 µM; hit rate 40% among 4,900; FluxOR thallium flux; shares compounds with KCNK9 block;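 active = thallium signal drop beyond 5 SD of the untreated control mean, on both duplicate plates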
# Numbers stand for hits; 0 = inactive; - = not tested or not shown. An excerpt weighted towards active compounds, which were near 3.8% of everything screened.
SMILES,KCNQ1 block,KCNK3 inh,hERG rescue,KCNQ1 pot,Kir21 inh,KCNK9 block,KCNK9 block conf,Kir2-1 spec,KCNK9 uninduced
CC(C)(C)OC(=O)COc1cc(O)c2c(=O)cc(-c3ccccc3)oc2c1,10,0,0,0,0,-12,43%,0,34%
CSc1ccc(NS(=O)(=O)c2ccc(-n3cnnn3)cc2)cc1,0,0,0,0,0,0,-,-,-
N#CC(C(=O)Nc1cccc(Cl)c1)=C1Nc2ccccc2N1,0,0,0,0,0,0,-,-,-
CCN(CC(=O)Nc1ccccc1C(F)(F)F)C(=O)C1CC(=O)N(Cc2ccccc2)C1 (stereo not drawn),0,0,0,0,0,0,-,-,-
Cc1ccc(NCc2cccc(B(O)O)c2)cc1,-,0,-,-,-,-,-,-,-
CN1C(C(=O)N2CCc3ccccc3C2)=CC(c2ccc(F)cc2)=NS1(=O)=O,0,0,0,0,0,0,-,-,-
O=c1[nH]c(N/N=C\c2ccc3c(c2)OCO3)nc2ccccc12,0,0,0,0,0,0,-,-,-
CN(C)S(=O)(=O)c1cccc2nsnc12,0,0,0,0,0,0,-,-,-
COc1cc(/C=N\NC(=O)c2ccc(-c3ccccc3)cc2)ccc1OCC(N)=O,0,0,0,0,0,0,-,-,-
O=C(NCCCN1CCCC1=O)C(=O)NCC1OCCN1S(=O)(=O)c1ccc(Cl)cc1 (stereo not drawn),0,0,0,0,0,0,-,-,-
COc1ccc(NC(=S)N(CCc2c(C)[nH]c3ccc(C)cc23)Cc2cccs2)cc1,0,0,0,0,0,-9.6,0,0,29%
CCOC(=O)C1CCCN(C(=O)c2ccc(Cl)c(S(=O)(=O)N3CCCCC3)c2)C1 (stereo not drawn),0,0,0,0,0,0,0,0,0
Brc1ccc(CSc2nccn2-c2ccccc2)cc1,0,0,0,0,0,0,0,0,0
COc1cc2c(cc1OC)C(c1ccc(Br)cc1)N(C(=O)c1ccccc1C(=O)O)CC2 (stereo not drawn),0,0,0,0,0,0,-,-,-
COC(=O)c1ccccc1NC(=O)CN(C)Cc1ccccc1,0,0,0,0,0,-9.9,39.0%,0,38.5%
N#Cc1c(/N=C/c2cc3ccccc3s2)sc2c1CCC2,0,0,0,0,0,0,-,-,-
CCn1c(SCC(=O)c2c(N)n(C3CC3)c(=O)[nH]c2=O)nc2cc(S(N)(=O)=O)ccc21,-,0,-,-,-,-,-,-,-
C=CCOc1c(Br)cc(/C=N/NC(N)=O)cc1OC,0,0,0,0,0,0,-,-,-
CC(C)NC(=O)c1c(CSc2ccc(Cl)cc2)noc1C(=O)NCc1ccccc1,0,0,0,0,0,0,0,0,0
CC1CN(C(=O)COC(=O)Cc2c(F)cccc2Cl)CC(C)O1 (stereo not drawn),-,0,-,-,-,-,-,-,-
COc1ccc([C@@]2(C(C)C)ON(c3ccccc3C(F)(F)F)C2=O)cc1,-,0,-,-,-,-,-,-,-
CCc1cc(-c2nc(N)ncc2-c2csc(C)n2)c(O)cc1OC,0,0,0,0,0,0,-,-,-
O=C(COC(=O)C1CCC(=O)N1)Nc1ccccc1Br (stereo not drawn),0,0,0,0,0,0,-,-,-
C=C/C(C)=C/CC1C(=C)CCC2C(C)(C(=O)O)CCCC12C (stereo not drawn),0,0,0,0,0,0,-,-,-
N#CC1=C(N)OC2=C(CCc3ccccc32)C1c1ccccc1 (stereo not drawn),0,0,0,0,0,-8.7,36%,0,40%
CSc1ccccc1NC(=O)N1CCCC(C(=O)c2ccc3c(c2)OCO3)C1 (stereo not drawn),0,0,0,0,0,0,0,0,0

# Assay outcomes from PubChem.
